Activity calls are given as the source filed them. No cut-off for these calls is given here.
What was measured:
Plasmodium falciparum [1] = assay: Antiplasmodial activity against chloroquine-sensitive Plasmodium falciparum Ghana; type: functional, organism-based
Method in brief: (§1)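 Asexual P. falciparum cultures at 1% parasitaemia and 2% haematocrit (W2 for line 1, Ghana for line 2) exposed to 2-fold serial dilutions of the HCl salt for 48 h at 37 °C under 93% N2/4% CO2/3% O2. Plates frozen at -20 °C to lyse cells. Parasite LDH read-out: APAD reduction coupled to NBT formazan at 650 nm. IC50 in triplicate, mean ± SD.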

Trypanosoma brucei = assay: Antitrypanosomal activity against Trypanosoma brucei.; type: functional, organism-based
Method in brief: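 Bloodstream-form trypomastigotes grown in HMI-9 medium; 10 000 parasites per well exposed to a range of compound concentrations for 4 days. Multiplication read colorimetrically at 490 nm after MTT addition. Test compounds as hydrochloride salts; IC50 determined in triplicate (mean ± SD).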

Plasmodium falciparum [2] = assay: Antiplasmodial activity against chloroquine-resistant Plasmodium falciparum W2; type: functional, organism-based; method in brief: as §1
MRC5 = assay: Cytotoxicity against human diploid embryonic lung cell line MRC-5 using MTT assay; type: functional, cell-based
Method in brief: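 Cells seeded at 5000 per well and washed after 24 h. 2-fold drug dilutions added in RPMI + 5% FCS, final DMSO below 0.5%. Incubated 7 days at 37 °C, 5% CO2/95% air. MTT read-out at 540 nm as percent reduction versus untreated controls. IC50 in triplicate (mean ± SD).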

Trypanosoma cruzi = assay: Antitrypanosomal activity against Trypanosoma cruzi; type: functional, organism-based
Method in brief: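 Primary mouse peritoneal macrophages seeded at 30 000 per well; after 24 h, about 10 000 trypomastigotes added per well with 2-fold drug dilutions. Incubated 4 days at 37 °C in 5% CO2/95% air. Cells MeOH-fixed and Giemsa-stained. Percent reduction of total parasite load (free trypomastigotes plus intracellular amastigotes) versus untreated cultures scored microscopically. IC50 in triplicate (mean ± SD).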

Nucleic Acid [3] = assay: (§2) Inhibition of DNA interaction using DNA Methyl Green Assay.; type: nucleic-acid assay
Method in brief: (§3)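 DNA–methyl green complex stirred 24 h at 37 °C in 0.05 M Tris-HCl pH 7.5 with 7.5 mM MgSO4. Compound dried in wells under vacuum, then complex solution added. Absorbance at 620 nm compared between start and 24 h. IC50 taken as the concentration giving 50% absorbance decrease (50% dye displacement).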

[4] = Inhibition of beta-hematin formation; active
[5] = target: T1, Histidine-rich protein PFHRP-II (Plasmodium falciparum) (UniProt P05227); assay: Inhibition of beta-hematin formation; no inhibition; type: functional
T1 sequence (whole entry): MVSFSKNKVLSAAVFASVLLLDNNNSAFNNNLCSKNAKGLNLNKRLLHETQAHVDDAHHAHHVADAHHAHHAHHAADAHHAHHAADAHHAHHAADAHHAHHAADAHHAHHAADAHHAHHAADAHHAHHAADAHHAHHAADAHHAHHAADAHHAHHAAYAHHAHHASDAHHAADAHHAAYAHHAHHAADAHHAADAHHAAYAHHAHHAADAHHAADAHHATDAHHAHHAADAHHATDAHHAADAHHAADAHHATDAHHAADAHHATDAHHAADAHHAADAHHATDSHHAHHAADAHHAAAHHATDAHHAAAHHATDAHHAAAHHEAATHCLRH
Method in brief: (§4)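 Hematin solutions received compound at 3 equiv relative to hemin before acidification. Incubated 40 min at 60 °C, then cooled and filtered; precipitate washed with water and dried. β-Hematin detected by FT-IR bands at 1660 and 1207 cm-1. Hemin without compound served as the formation control. Result is a qualitative yes/no call.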

[6] = target: T1, Histidine-rich protein PFHRP-II (Plasmodium falciparum); assay: Inhibition of beta-hematin formation; active; type: functional; method in brief: as §4
Nucleic Acid [7] = assay: as §2; type: functional; method in brief: as §3
Nucleic Acid [8] = assay: as §2; type: nucleic-acid assay; conditions: concentration not given here; method in brief: as §3

Row | Compound | IC50 (Plasmodium falciparum [1]) [µM] | IC50 (Trypanosoma brucei) [µM] | IC50 (Plasmodium falciparum [2]) [µM] | IC50 (MRC5) [µM] | IC50 (Trypanosoma cruzi) [µM] | IC50 (Nucleic Acid [3]) [µM] | inhibition [4] | inhibition [5] | inhibition [6] | IC50 (Nucleic Acid [7]) [µM] | inhibition (Nucleic Acid [8]) [%]
1 | Cn1c2nc3ccc(C#N)cc3c-2cc2cc(Cl)ccc21 | > 32 | > 32 | > 32 | > 32 | – | – | – | – | – | – | –
2 | Cn1c2nc3ccccc3c-2cc2cc(I)ccc21 | 17.7 | 1 | 6.3 | 16 | 18.3 | > 400 | Active | – | – | – | –
3 | Cn1c2nc3ccccc3c-2cc2c(Br)cccc21 | > 32 | 16.7 | > 32 | 16 | 15.7 | > 600 | – | inactive | – | – | –
4 | Cn1c2nc3ccccc3c-2cc2ccc(C(F)(F)F)cc21 | – | 16.7 | – | 18 | > 32 | > 500 | – | – | Active | – | –
5 | C[n+]1c2ccccc2cc2[n-]c3ccccc3c21 [CRYPTOLEPINE] | 2.3 | 3 | 2 | 1.5 | – | 65.7 | Active | – | – | – | –
6 | COc1ccc2c(c1)cc1c3cc(C#N)ccc3nc-1n2C | 28.3 | 1 | 17 | > 32 | 1 | > 500 | – | No inhibition | – | – | –
7 | Cn1c2nc3ccccc3c-2cc2ccc(Br)cc21 | – | 27.3 | – | 18.5 | > 32 | > 600 | – | – | Active | – | –
8 | Fc1ccc2[nH]c3nc4ccccc4c-3cc2c1 | > 32 | > 32 | > 32 | > 32 | > 32 | > 1000 | – | No inhibition | – | – | –
9 | Clc1cc(Cl)c2[nH]c3nc4ccccc4c-3cc2c1 | > 32 | > 32 | > 32 | > 32 | – | – | Active | – | – | > 1000 | –
10 | COc1cccc2c1cc1c3ccccc3nc-1n2C | 17.7 | 1.3 | 12.3 | 5 | 4 | > 1000 | – | No inhibition | – | – | –
11 | Cn1c2nc3ccc(C#N)cc3c-2cc2ccccc21 | > 32 | > 32 | > 32 | > 32 | – | > 1000 | Active | – | – | – | –
12 | Cn1c2nc3ccc(C#N)cc3c-2cc2cc(F)ccc21 | 16.3 | 4 | 14.7 | 11 | > 32 | > 600 | Active | – | – | – | –
13 | Cn1c2nc3ccc(C#N)cc3c-2cc2cc(C(F)(F)F)ccc21 | 14 | > 32 | 6.7 | > 32 | > 32 | > 200 | – | – | – | – | –
14 | Clc1ccc2[nH]c3nc4ccccc4c-3cc2c1 | > 32 | > 32 | > 32 | > 32 | > 32 | > 1000 | Active | – | – | – | –
15 | CSc1ccc2c(c1)cc1c3ccccc3nc-1n2C | 4 | 0.8 | 3.7 | 5 | 4 | > 600 | Active | – | – | – | –
16 | Cn1c2nc3ccccc3c-2cc2ccc(Cl)cc21 | – | 9.3 | – | 15.5 | 17 | > 700 | – | – | Active | – | –
17 | Cn1c2nc3ccccc3c-2cc2cc(C#N)ccc21 | 17 | 4 | 15.3 | 16 | 16.3 | > 600 | – | – | – | – | –
18 | Cn1c2nc3ccccc3c-2cc2cc(Cl)ccc21 | 21 | 1.3 | 5 | 16.5 | 12 | > 500 | Active | – | – | – | –
19 | Cn1c2nc3ccccc3c-2cc2c(C(F)(F)F)cccc21 | > 32 | > 32 | > 32 | 16 | 16.3 | > 400 | – | – | – | – | –
20 | Cn1c2nc3ccccc3c-2cc2cc(Br)ccc21 | 6 | 1 | 4 | > 32 | > 32 | > 400 | Active | – | – | – | –
21 | COc1ccc2c(c1)cc1c3ccccc3nc-1n2C | 4.3 | 0.3 | 4.7 | 4 | 1.7 | 77.9 | – | No inhibition | – | – | –
22 | COc1ccc2cc3c4ccccc4nc-3n(C)c2c1 | – | 0.4 | – | 3.5 | 1 | 150 | – | No inhibition | – | – | 37
23 | Cn1c2nc3ccccc3c-2cc2cc(F)ccc21 | 19.3 | 14.3 | 4.7 | 15 | 6 | > 500 | Active | – | – | – | –
24 | Cn1c2nc3ccccc3c-2cc2ccccc21 [NEOCRYPTOLEPINE] | 27.3 | 4 | 14 | 11 | 4 | 92.8 | Active | – | – | – | –
25 | COc1ccc2[nH]c3nc4ccccc4c-3cc2c1 | > 32 | > 32 | > 32 | > 32 | – | > 1000 | – | – | Active | – | –
26 | Cn1c2nc3ccccc3c-2cc2cc([N+](=O)[O-])ccc21 | 29 | 0.7 | > 32 | > 32 | – | > 1000 | – | – | – | – | –
27 | Cc1ccc2c(c1)cc1c3ccccc3nc-1n2C | 2.7 | 0.1 | 2.3 | 0.95 | – | – | – | – | – | – | –

— ChEMBL document CHEMBL1135534, “Synthesis, cytotoxicity, and antiplasmodial and antitrypanosomal activity of new neocryptolepine derivatives” (J Med Chem, 2002)
